Test results reported in ChEMBL document CHEMBL2390884, “Design, synthesis and antiproliferative activity studies of novel 1,2,3-triazole-dithiocarbamate-urea hybrids” (Eur J Med Chem, 2013).
Activity calls are given as the source filed them. The rule behind the calls is not given here.

What was measured:
MGC-803 [1] = assay: Induction of apoptosis in human MGC803 cells assessed as nuclear shrinkage at 0.25 to 1 uM after 12 hrs by Hoechst 33258 staining-based fluorescence microscopy; format: functional, cell-based
Outline: (§1)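 MGC-803 cells seeded at 8×10^3 cells/well, treated 12 h at 0, 0.25, 0.5 or 1.0 µmol/L; cells collected, fixed, stained 20 min with Hoechst 33258, washed with PBS; nuclear shrinkage, chromatin condensation, intense fluorescence and fragmentation scored by fluorescence microscopy.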

MGC-803 [2] = assay: Cell cycle arrest in human MGC803 cells assessed as accumulation at G2/M phase after 12 to 24 hrs by propidium iodide staining-based flow cytometry; format: functional
Outline: (§2)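 Exponentially growing MGC-803 cells (5×10^5) treated at 0, 0.25, 0.5 or 1.0 µmol/L for 12 or 24 h; cells collected, fixed in ice-cold 70% ethanol, treated with buffer containing RNAse A and 0.1% Triton X-100, stained with PI; DNA content analysed by flow cytometry to give percentages of cells in G1, S and G2/M phases.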

MGC-803 [3] = assay: Cell cycle arrest in human MGC803 cells assessed as accumulation at G2/M phase at 0.25 uM after 24 hrs by propidium iodide staining-based flow cytometry; format: functional; outline: as §2
MGC-803 [4] = assay: Induction of apoptosis in human MGC803 cells assessed as viable cells at 0.5 uM after 12 hrs by AnnexinV-FITC/propidium iodide staining-based flow cytometry (reference value: 91.9 %); format: functional; settings: MGC-803, 12 h, read-out: Activity
MGC-803 [5] = assay: Induction of apoptosis in human MGC803 cells assessed as early apoptotic cells at 0.5 uM after 12 hrs by AnnexinV-FITC/propidium iodide staining-based flow cytometry (reference value: 2.8 %); format: functional
MGC-803 [6] = assay: Cell cycle arrest in human MGC803 cells assessed as reduction in G1 phase accumulation after 12 to 24 hrs by propidium iodide staining-based flow cytometry; format: functional; outline: as §2
MGC-803 [7] = assay: Cell cycle arrest in human MGC803 cells assessed as accumulation at G0/G1 phase at 0.5 uM after 12 hrs by propidium iodide staining-based flow cytometry; format: functional; outline: as §2
MGC-803 [8] = assay: Cell cycle arrest in human MGC803 cells assessed as accumulation at G2/M phase at 0.25 to 1 uM by propidium iodide staining-based flow cytometry; format: functional; settings: TDE = time-dependent effect; outline: as §2
MGC-803 [9] = assay: Cell cycle arrest in human MGC803 cells assessed as accumulation at G0/G1 phase at 0.5 uM after 24 hrs by propidium iodide staining-based flow cytometry; format: functional; outline: as §2
MGC-803 [10] = assay: Cell cycle arrest in human MGC803 cells assessed as accumulation at G0/G1 phase at 0.25 uM after 12 hrs by propidium iodide staining-based flow cytometry; format: functional; outline: as §2
MGC-803 [11] = assay: Cell cycle arrest in human MGC803 cells assessed as reduction in G1 phase accumulation at 0.25 to 1 uM by propidium iodide staining-based flow cytometry; format: functional; settings: TDE = time-dependent effect; outline: as §2
[12] = Cytotoxicity against human EC9706 cells after 72 hrs by MTT assay; format: functional, cell-based; settings: EC9706, 72 h
MGC-803 [13] = assay: Cell cycle arrest in human MGC803 cells assessed as accumulation at G2/M phase at 0.25 uM after 12 hrs by propidium iodide staining-based flow cytometry; format: functional; outline: as §2
MGC-803 [14] = assay: Induction of apoptosis in human MGC803 cells assessed as nuclear fragmentation at 0.25 to 1 uM after 12 hrs by Hoechst 33258 staining-based fluorescence microscopy; format: functional, cell-based; outline: as §1
MGC-803 [15] = assay: Induction of apoptosis in human MGC803 cells assessed as early apoptotic cells at 0.25 uM after 12 hrs by AnnexinV-FITC/propidium iodide staining-based flow cytometry (reference value: 2.8 %); format: functional
MGC-803 [16] = assay: Cell cycle arrest in human MGC803 cells assessed as accumulation at G0/G1 phase at 1 uM after 24 hrs by propidium iodide staining-based flow cytometry; format: functional; outline: as §2
MGC-803 [17] = assay: Cell cycle arrest in human MGC803 cells assessed as accumulation at G2/M phase at 0.5 uM after 24 hrs by propidium iodide staining-based flow cytometry; format: functional; outline: as §2
MGC-803 [18] = assay: Cell cycle arrest in human MGC803 cells assessed as accumulation at S phase at 0.25 uM after 24 hrs by propidium iodide staining-based flow cytometry; format: functional; outline: as §2
MGC-803 [19] = assay: Cell cycle arrest in human MGC803 cells assessed as accumulation at G2/M phase at 1 uM after 24 hrs by propidium iodide staining-based flow cytometry; format: functional; outline: as §2
MGC-803 [20] = assay: Cell cycle arrest in human MGC803 cells assessed as accumulation at G0/G1 phase at 1 uM after 12 hrs by propidium iodide staining-based flow cytometry; format: functional; outline: as §2
MGC-803 [21] = assay: Induction of apoptosis in human MGC803 cells after 12 hrs by AnnexinV-FITC/propidium iodide staining-based flow cytometry; format: functional, cell-based
MCF7 = assay: Cytotoxicity against human MCF7 cells after 72 hrs by MTT assay; format: functional, cell-based; settings: MCF7, 72 h
MGC-803 [22] = assay: Cell cycle arrest in human MGC803 cells assessed as accumulation at S phase at 1 uM after 24 hrs by propidium iodide staining-based flow cytometry; format: functional; outline: as §2
MGC-803 [23] = assay: Cell cycle arrest in human MGC803 cells assessed as accumulation at G0/G1 phase at 0.25 uM after 24 hrs by propidium iodide staining-based flow cytometry; format: functional; outline: as §2
MGC-803 [24] = assay: Induction of apoptosis in human MGC803 cells assessed as chromatin condensation at 0.25 to 1 uM after 12 hrs by Hoechst 33258 staining-based fluorescence microscopy; format: functional, cell-based; outline: as §1
MGC-803 [25] = assay: Cell cycle arrest in human MGC803 cells assessed as accumulation at S phase at 0.5 uM after 12 hrs by propidium iodide staining-based flow cytometry; format: functional; outline: as §2
MGC-803 [26] = assay: Induction of apoptosis in human MGC803 cells assessed as viable cells at 0.25 uM after 12 hrs by AnnexinV-FITC/propidium iodide staining-based flow cytometry (reference value: 91.9 %); format: functional; settings: MGC-803, 12 h, read-out: Activity
SMMC-7721 = assay: Cytotoxicity against human SMMC7721 cells after 72 hrs by MTT assay; format: functional, cell-based; settings: SMMC-7721, 72 h
MGC-803 [27] = assay: Induction of apoptosis in human MGC803 cells assessed as late apoptotic cells at 0.5 uM after 12 hrs by AnnexinV-FITC/propidium iodide staining-based flow cytometry (reference value: 3.0 %); format: functional
MGC-803 [28] = assay: Cell cycle arrest in human MGC803 cells assessed as reduction in S phase accumulation after 12 to 24 hrs by propidium iodide staining-based flow cytometry; format: functional; outline: as §2
MGC-803 [29] = assay: Induction of apoptosis in human MGC803 cells assessed as viable cells at 1 uM after 12 hrs by AnnexinV-FITC/propidium iodide staining-based flow cytometry (reference value: 91.9 %); format: functional; settings: MGC-803, 12 h, read-out: Activity
MGC-803 [30] = assay: Induction of apoptosis in human MGC803 cells assessed as necrotic cells at 0.25 uM after 12 hrs by AnnexinV-FITC/propidium iodide staining-based flow cytometry (reference value: 2.4 %); format: functional
MGC-803 [31] = assay: Cell cycle arrest in human MGC803 cells assessed as accumulation at G2/M phase at 0.5 uM after 12 hrs by propidium iodide staining-based flow cytometry; format: functional; outline: as §2
MGC-803 [32] = assay: Cell cycle arrest in human MGC803 cells assessed as accumulation at G2/M phase at 1 uM after 12 hrs by propidium iodide staining-based flow cytometry; format: functional; outline: as §2
MGC-803 [33] = assay: Induction of apoptosis in human MGC803 cells assessed as early apoptotic cells at 1 uM after 12 hrs by AnnexinV-FITC/propidium iodide staining-based flow cytometry (reference value: 2.8 %); format: functional

For `CC(C)NC(=O)N1CCN(C(=S)SCc2cn(Cc3ccc(F)cc3)nn2)CC1`, the Activity (MGC-803 [1]) was “Active”, the Activity (MGC-803 [2]) was “Dose-dependent effect” and the Activity (MGC-803 [3]) was 58.94%. The viability at 0.5 µM (MGC-803 [4]) was 80.1%, the Activity (MGC-803 [5]) was 17.2% and the Activity (MGC-803 [6]) was “Dose-dependent effect”. For the same compound, the Activity (MGC-803 [7]) was 22.18%, the Activity (MGC-803 [8]) was “tde” and the Activity (MGC-803 [9]) was 4.91%. The Activity (MGC-803 [10]) was 37.35%, the Activity (MGC-803 [11]) was “tde” and the IC50 [12] was 12.2 µM. The Activity (MGC-803 [13]) was 20.84%, the Activity (MGC-803 [14]) was “Active” and the Activity (MGC-803 [15]) was 9.2%. For the same compound, the Activity (MGC-803 [16]) was 2.32%, the Activity (MGC-803 [17]) was 69.88% and the Activity (MGC-803 [18]) was 25.21%. The Activity (MGC-803 [19]) was 79.02%, the Activity (MGC-803 [20]) was 3.62% and the Activity (MGC-803 [21]) was “Dose-dependent effect”. The IC50 (MCF7) was 1.66 µM, the Activity (MGC-803 [22]) was 15.91% and the Activity (MGC-803 [23]) was 13.78%. For the same compound, the Activity (MGC-803 [24]) was “Active”, the Activity (MGC-803 [25]) was 32.65% and the viability at 0.25 µM (MGC-803 [26]) was 88.1%. For the same compound, the IC50 (SMMC-7721) was 5.97 µM, the Activity (MGC-803 [27]) was 1.8% and the Activity (MGC-803 [28]) was “Dose-dependent effect”. The viability at 1 µM (MGC-803 [29]) was 65%, the Activity (MGC-803 [30]) was 0.5% and the Activity (MGC-803 [31]) was 46.86%. It also gave an Activity (MGC-803 [32]) of 68.68% and an Activity (MGC-803 [33]) of 31.4%.
